From ChEMBL document CHEMBL4376874, “Discovery of Potent and Selective Epidermal Growth Factor Receptor (EGFR) Bifunctional Small-Molecule Degraders” (J Med Chem, 2020)
Activity calls are given as the source filed them. No cut-off for these calls is given here.

How the values were obtained:
[1] = molecular target: T1, Epidermal growth factor receptor (Homo sapiens, UniProt P00533); assay: Binding affinity to human wild-type partial length EGFR (R669 to V1011 residues) expressed in bacterial expression system by kinomescan assay
[2] = molecular target: Epidermal growth factor receptor (Homo sapiens, UniProt P00533, L858R); set-up: species or system Hofmanni bacterium
[3] = tested on: NCI-H3255; assay: Antiproliferative activity against human H3255 cells measured after 3 days by CCK8 assay; format: functional, cell-based
Method in brief: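 H3255 cells seeded 4000/well the night before, then exposed to serial dilutions for 3 days. Growth read by Cell Counting Kit-8; three independent experiments. IC50 from nonlinear regression (log inhibitor vs response, variable slope).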

[4] = tested on: von Hippel-Lindau disease tumor suppressor/Epidermal growth factor receptor (Homo sapiens), P00533+P40337 [UNDEFINED MUTATION]; assay: Protac activity at VHL/EGFR exon 19 deletion mutant in human HCC827 cells assessed as induction of EGFR degradation at up to 1 uM treated 8 hrs post serum starvation measured after 16 hrs by Western blot analysis; format: cell-based
Method in brief: (§1)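 Cultured to 80% confluence in RPMI/1640 with 20% FBS at 37 °C and 5% CO2, then switched to serum-free medium for 8 h. Degraders were added over a concentration range up to 10 μM for 16 h, with gefitinib at 1 μM as reference. Lysates in Laemmli buffer were immunoblotted for EGFR, p-EGFR and p-AKT. DC50 came from band quantification by nonlinear regression (variable slope).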

[5] = molecular target: T1, Epidermal growth factor receptor; assay: Induction of wild-type EGFR degradation in human OVCAR8 cells at up to 10 uM treated 8 hrs post serum starvation measured after 16 hrs by Western blot analysis; format: cell-based
[6] = molecular target: von Hippel-Lindau disease tumor suppressor/Epidermal growth factor receptor (Homo sapiens, UniProt P00533+P40337); assay: Protac activity at VHL/EGFR exon 19 deletion mutant in human HCC827 cells assessed as induction of EGFR degradation treated 8 hrs post serum starvation measured after 16 hrs by Western blot analysis
[7] = tested on: HCC827; assay: Up regulation of HMGCS1 expression in human HCC827 cells at 100 nM measured after 16 hrs by LC-MS analysis; format: functional, cell-based
Method in brief: (§2)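 HCC-827 cells serum-starved 8 h, then treated at 100 nM for 16 h. Collected for label-free quantitative LC–MS proteomics; LFQ intensity compared between treated and control groups; three independent experiments.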

[8] = tested on: HCC827; assay: Up regulation of RRM2 expression in human HCC827 cells at 100 nM measured after 16 hrs by LC-MS analysis; format: functional, cell-based; method in brief: as §2
[9] = Cmax in Swiss albino mouse at 50 mg/kg, ip measured after 8 hrs; format: ADME, organism-based; set-up: dose 50 mg/kg, route intraperitoneal; conditions: in vivo
[10] = tested on: HCC827; assay: Up regulation of BIN1 expression in human HCC827 cells at 100 nM measured after 16 hrs by LC-MS analysis; format: functional, cell-based; method in brief: as §2
[11] = tested on: HCC827; assay: Up regulation of SEC61G expression in human HCC827 cells at 100 nM measured after 16 hrs by LC-MS analysis; format: functional, cell-based; method in brief: as §2
[12] = tested on: HCC827; assay: Up regulation of DAD1 expression in human HCC827 cells at 100 nM measured after 16 hrs by LC-MS analysis; format: functional, cell-based; method in brief: as §2
[13] = Cmax in Swiss albino mouse at 50 mg/kg, ip measured after 24 hrs; format: ADME, organism-based; set-up: dose 50 mg/kg, route intraperitoneal; conditions: in vivo
[14] = molecular target: von Hippel-Lindau disease tumor suppressor/Epidermal growth factor receptor (Homo sapiens, UniProt P00533+P40337, L858R)
[15] = tested on: HCC827; assay: Effect on AKT level in human HCC827 cells up to 10 uM treated 8 hrs post serum starvation measured after 16 hrs by Western blot analysis; format: ADME, cell-based; conditions: hcc827, 16 h
[16] = Toxicity in Swiss albino mouse assessed as clinical changes at 50 mg/kg, ip; format: organism-based; conditions: in vivo
[17] = tested on: NCI-H3255; assay: Effect on AKT level in human H3255 cells up to 10 uM treated 8 hrs post serum starvation measured after 16 hrs by Western blot analysis; format: ADME, cell-based; conditions: nci-h3255, 16 h
[18] = molecular target: T1, Epidermal growth factor receptor; assay: Induction of wild-type EGFR degradation in human H1299 cells at up to 10 uM treated 8 hrs post serum starvation measured after 16 hrs by Western blot analysis; format: cell-based
[19] = tested on: HCC827; assay: Down regulation of NGDN expression in human HCC827 cells at 100 nM measured after 16 hrs by LC-MS analysis; format: functional, cell-based; method in brief: as §2
[20] = tested on: HCC827; assay: Down regulation of TXNIP expression in human HCC827 cells at 100 nM measured after 16 hrs by LC-MS analysis; format: functional, cell-based; method in brief: as §2
[21] = tested on: Protein cereblon/Epidermal growth factor receptor (Homo sapiens), P00533+Q96SW2 [UNDEFINED MUTATION]; assay: Protac activity at CRBN/EGFR exon 19 deletion mutant in human HCC827 cells assessed as induction of EGFR degradation at up to 1 uM treated 8 hrs post serum starvation measured after 16 hrs by Western blot analysis; format: cell-based
[22] = tested on: Epidermal growth factor receptor (Homo sapiens), P00533 [L858R]; assay: Induction of EGFR L858R degradation in human H3255 cells assessed as reduction in EGFR autophosphorylation up to 100 nM treated 8 hrs post serum starvation measured after 16 hrs by Western blot analysis; format: cell-based
[23] = tested on: Epidermal growth factor receptor (Homo sapiens), P00533 [UNDEFINED MUTATION]; assay: Induction of EGFR exon 19 deletion mutant degradation in human HCC827 cells assessed as reduction in AKT phosphorylation up to 100 nM treated 8 hrs post serum starvation measured after 16 hrs by Western blot analysis; format: cell-based
[24] = tested on: Epidermal growth factor receptor (Homo sapiens), P00533 [L858R]; assay: Induction of EGFR L858R degradation in human H3255 cells assessed as reduction in ATK phosphorylation up to 100 nM treated 8 hrs post serum starvation measured after 16 hrs by Western blot analysis; format: cell-based
[25] = tested on: Epidermal growth factor receptor (Homo sapiens), P00533 [L858R]; assay: Induction of EGFR L858R degradation in human H3255 cells up to 100 nM treated 8 hrs post serum starvation measured after 16 hrs by Western blot analysis; format: cell-based
[26] = tested on: Epidermal growth factor receptor (Homo sapiens), P00533 [UNDEFINED MUTATION]; assay: Induction of EGFR exon 19 deletion mutant degradation in human HCC827 cells assessed as reduction in EGFR autophosphorylation up to 100 nM treated 8 hrs post serum starvation measured after 16 hrs by Western blot analysis; format: cell-based
[27] = tested on: Epidermal growth factor receptor (Homo sapiens), P00533 [UNDEFINED MUTATION]; assay: Induction of EGFR exon 19 deletion mutant degradation in human HCC827 cells up to 100 nM treated 8 hrs post serum starvation measured after 16 hrs by Western blot analysis; format: cell-based
[28] = tested on: von Hippel-Lindau disease tumor suppressor/Epidermal growth factor receptor (Homo sapiens), P00533+P40337 [L858R]; assay: Protac activity at VHL/EGFR L858R mutant in human H3255 cells assessed as induction of EGFR degradation at 1 to 10 uM treated 8 hrs post serum starvation measured after 16 hrs by Western blot analysis; format: cell-based; method in brief: as §1
[29] = tested on: von Hippel-Lindau disease tumor suppressor/Epidermal growth factor receptor (Homo sapiens), P00533+P40337 [UNDEFINED MUTATION]; assay: Protac activity at VHL/EGFR exon 19 deletion mutant in human HCC827 cells assessed as induction of EGFR degradation at 1 to 10 uM treated 8 hrs post serum starvation measured after 16 hrs by Western blot analysis; format: cell-based; method in brief: as §1
[30] = tested on: von Hippel-Lindau disease tumor suppressor/Epidermal growth factor receptor (Homo sapiens), P00533+P40337 [UNDEFINED MUTATION]; assay: Protac activity at VHL/EGFR exon 19 deletion mutant in human HCC827 cells assessed as reduction in AKT phosphorylation up to 10 uM treated 8 hrs post serum starvation measured after 16 hrs by Western blot analysis; format: cell-based
[31] = tested on: von Hippel-Lindau disease tumor suppressor/Epidermal growth factor receptor (Homo sapiens), P00533+P40337 [UNDEFINED MUTATION]; assay: Protac activity at VHL/EGFR exon 19 deletion mutant in human HCC827 cells assessed as reduction in EGFR autophosphorylation up to 10 uM treated 8 hrs post serum starvation measured after 16 hrs by Western blot analysis; format: cell-based
[32] = tested on: von Hippel-Lindau disease tumor suppressor/Epidermal growth factor receptor (Homo sapiens), P00533+P40337 [L858R]; assay: Protac activity at VHL/EGFR L858R mutant in human H3255 cells assessed as reduction in EGFR autophosphorylation up to 10 uM treated 8 hrs post serum starvation measured after 16 hrs by Western blot analysis; format: cell-based
[33] = tested on: von Hippel-Lindau disease tumor suppressor/Epidermal growth factor receptor (Homo sapiens), P00533+P40337 [L858R]; assay: Protac activity at VHL/EGFR L858R mutant in human H3255 cells assessed as reduction in AKT phosphorylation up to 10 uM treated 8 hrs post serum starvation measured after 16 hrs by Western blot analysis; format: cell-based
[34] = tested on: von Hippel-Lindau disease tumor suppressor/Epidermal growth factor receptor (Homo sapiens), P00533+P40337 [UNDEFINED MUTATION]; assay: Protac activity at VHL/EGFR exon 19 deletion mutant in human HCC827 cells assessed as induction of EGFR degradation up to 500 nM treated 8 hrs post serum starvation measured after 16 hrs by Western blot analysis; format: cell-based
[35] = tested on: von Hippel-Lindau disease tumor suppressor/Epidermal growth factor receptor (Homo sapiens), P00533+P40337 [L858R]; assay: Protac activity at VHL/EGFR L858R mutant in human H3255 cells assessed as induction of EGFR degradation up to 500 nM treated 8 hrs post serum starvation measured after 16 hrs by Western blot analysis; format: cell-based; method in brief: as §1

Compound: COc1cc2ncnc(Nc3ccc(F)c(Cl)c3)c2cc1OCCCN1CCN(C(=O)CCCCCCCCCC(=O)N[C@H](C(=O)N2C[C@@H](O)C[C@@H]2C(=O)NCc2ccc(-c3scnc3C)cc2)C(C)(C)C)CC1
- Kd [1]: 8.6 nM
- Kd [2]: 9 nM
- Activity [3]: Active

Compound: COc1cc2ncnc(Nc3ccc(F)c(Cl)c3)c2cc1OCCCN1CCN(C(=O)CCOCCOCCOCCC(=O)N[C@H](C(=O)N2C[C@H](O)C[C@H]2C(=O)NCc2ccc(-c3scnc3C)cc2)C(C)(C)C)CC1
- Activity [4]: inactive

Compound: COc1cc2ncnc(Nc3ccc(F)c(Cl)c3)c2cc1OCCCN1CCN(C(=O)CCCCCCCCCC(=O)N[C@H](C(=O)N2C[C@H](O)C[C@H]2C(=O)NCc2ccc(-c3scnc3C)cc2)C(C)(C)C)CC1
- Activity [5]: Not Active
- DC50 [6]: 5 nM
- Kd [1]: 11 nM
- Activity [7]: Active
- Activity [8]: Active
- Kd [2]: 12 nM
- Cmax [9]: 5000 nM
- Activity [10]: Active
- Activity [3]: Active
- Activity [11]: Active
- Activity [12]: Active
- Cmax [13]: 1000 nM
- DC50 [14]: 3.3 nM
- Activity [15]: Non-Toxic
- Activity [16]: Non-Toxic
- Activity [17]: Non-Toxic
- Activity [18]: Not Active
- Activity [19]: Active
- Activity [20]: Active

Compound: COc1cc2ncnc(Nc3ccc(F)c(Cl)c3)c2cc1OCCCN1CCN(CCC(=O)NCCOCCNc2cccc3c2C(=O)N(C2CCC(=O)NC2=O)C3=O)CC1 (configuration not stated)
- Activity [21]: Active

Compound: COc1cc2ncnc(Nc3ccc(F)c(Cl)c3)c2cc1OCCCN1CCN(CCC(=O)NCCCCCCNc2cccc3c2C(=O)N(C2CCC(=O)NC2=O)C3=O)CC1 (configuration not stated)
- Activity [21]: Active

Compound: COc1cc2ncnc(Nc3ccc(F)c(Cl)c3)c2cc1OCCCN1CCN(C(=O)CCOCCOCCOCCOCCOCCC(=O)N[C@H](C(=O)N2C[C@H](O)C[C@H]2C(=O)NCc2ccc(-c3scnc3C)cc2)C(C)(C)C)CC1
- Activity [4]: inactive

Compound: COc1cc2ncnc(Nc3ccc(F)c(Cl)c3)c2cc1OCCCN1CCN(CCC(=O)NCCOCCOCCOCCOCCOCCNc2cccc3c2C(=O)N(C2CCC(=O)NC2=O)C3=O)CC1 (configuration not stated)
- Activity [21]: Active

Compound: COc1cc2ncnc(Nc3ccc(F)c(Cl)c3)c2cc1OCCCN1CCN(C(=O)CCOCCC(=O)N[C@H](C(=O)N2C[C@H](O)C[C@H]2C(=O)NCc2ccc(-c3scnc3C)cc2)C(C)(C)C)CC1
- Activity [4]: inactive

Compound: COc1cc2ncnc(Nc3ccc(F)c(Cl)c3)c2cc1OCCCN1CCN(CCC(=O)NCCCCCCCCOc2cccc3c2C(=O)N(C2CCC(=O)N(C)C2=O)C3=O)CC1 (configuration not stated)
- Kd [1]: 3 nM
- Activity [22]: Active
- Kd [2]: 4.3 nM
- Activity [23]: Active
- Activity [24]: Active
- Activity [25]: inactive
- Activity [3]: Active
- Activity [26]: Active
- Activity [27]: inactive

Compound: COc1cc2ncnc(Nc3ccc(F)c(Cl)c3)c2cc1OCCCCCOCCOCCC(=O)N[C@H](C(=O)N1C[C@H](O)C[C@H]1C(=O)NCc1ccc(-c2scnc2C)cc1)C(C)(C)C
- Activity [28]: inactive
- Activity [29]: inactive
- Activity [30]: Active
- Activity [31]: Active
- Activity [3]: Active
- Activity [32]: Active
- Activity [33]: Active
- Activity [34]: Active
- Activity [35]: Active

Compound: COc1cc2ncnc(Nc3ccc(F)c(Cl)c3)c2cc1OCCCN1CCOCC1
- Activity [3]: Active
